Experimental data: ChEMBL document CHEMBL1129732, “Potent, cell active, non-thiol tetrapeptide inhibitors of farnesyltransferase” (J Med Chem, 1996)

Legend:
[1] = molecular target: Protein farnesyltransferase (Homo sapiens, UniProt P49354+P49356); assay: Inhibition of Farnesyltransferase; format: protein-complex assay
[2] = molecular target: Geranylgeranyl transferase type I (Homo sapiens, UniProt P49354+P53609); assay: Inhibition of Geranylgeranyl transferase type I; format: protein-complex assay
[3] = tested on: Rat1; assay: Inhibition of anchorage-independent growth of H-Ras-transformed rat-1 cells in soft agar; format: functional, cell-based
[4] = tested on: NIH3T3; assay: Highest tested nontoxic concentration (maximum tolerated dose) against NIH3T3 cells in XTT assay; format: functional, Mus musculus
In short: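 Untransformed NIH 3T3 cells were seeded at 2500 cells/well. Cells were incubated 48 h at 37 °C, then XTT with phenazine methosulfate was added. XTT reduction served as the measure of live cells.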

SMILES	IC50 [1]	IC50 [2]	IC50 [3]	MTD [4]
CC(C)(C)[C@H](NC(=O)Cc1c[nH]cn1)C(=O)N1Cc2ccccc2C[C@H]1C(=O)N[C@@H](CCC(N)=O)C(=O)O	28 nM		3.9 µM	>150 µM
CC(C)(C)[C@H](NC(=O)CCc1c[nH]cn1)C(=O)N1Cc2ccccc2C[C@H]1C(=O)N[C@@H](CCC(N)=O)C(=O)O	4.4 nM	168 µM		
CSCC[C@H](NC(=O)[C@@H]1Cc2ccccc2CN1C(=O)[C@@H](NCCc1c[nH]cn1)C(C)C)C(=O)O	0.79 nM	0.234 µM	3.8 µM	>150 µM
CC(C)(C)[C@H](NCCc1c[nH]cn1)C(=O)N1Cc2ccccc2C[C@H]1C(=O)N[C@@H](CCC(N)=O)C(=O)O	3.4 nM	30.5 µM	3.2 µM	
CSCC[C@H](NC(=O)[C@@H]1Cc2ccccc2CN1C(=O)[C@@H](NC(=O)Cc1c[nH]cn1)C(C)C)C(=O)O	6.6 nM	2.02 µM	50 µM	>150 µM

Further lines, with some results ahead:

IC50 [1]	IC50 [2]	SMILES	IC50 [3]	MTD [4]
84 nM	25.8 µM	CSCC[C@H](NC(=O)[C@@H]1Cc2ccccc2CN1C(=O)[C@@H](NC(=O)c1c[nH]cn1)C(C)C)C(=O)O		
114 nM	17.4 µM	CSCC[C@H](NC(=O)[C@@H]1Cc2ccccc2CN1C(=O)[C@@H](NCc1c[nH]cn1)C(C)C)C(=O)O		
20 nM	106 µM	CC(C)(C)[C@H](NCCCc1cnc[nH]1)C(=O)N1Cc2ccccc2C[C@H]1C(=O)N[C@@H](CCC(N)=O)C(=O)O		
6800 nM		CSCC[C@H](NC(=O)[C@H](Cc1ccccc1)NC(=O)[C@@H](NC(=O)[C@@H](N)Cc1cnc[nH]1)C(C)C)C(=O)O		
